# Assay: Toxicity liver stage against HepG2, at 10uM
# Type: cell-based
# Parameters: test concentration 10 uM, cell line HepG2-A16-CD81EGFP
# Details: human, HepG2-A16-CD81EGFP cells; read-out: INHIBITION
# Procedure, shortened: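 Uninfected HepG2-A16-CD81EGFP cells, 3 × 10^3 per well, 1536-well, plated on prespotted compound at 10 μM final, parasite-free screening media added to match infected plates; puromycin 10 μM positive, DMSO 0.5% negative; run in parallel with 48 h PbLuc assay at 37 °C, 5% CO2; viability by CellTiter-Glo luminescence, normalized to controls.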
row,Compound,cytotoxicity at 10 µM
1,CN(c1ncc(S(N)(=O)=O)s1)C1CCc2ccccc21 (configuration not stated),-1.62%
2,COCc1cc(N(C)CCC(O)c2ccccc2)n2nccc2n1 (configuration not stated),-2.49%
3,COc1ccc(C2(NCc3c(C)nc4c(C)cccn34)CCCC2)cc1,3.79%
4,CCS(=O)(=O)NCCCNC1CSCCc2ccccc21 (configuration not stated),-3.66%
5,CC(c1cccnc1)N(C)C(=O)NCCOc1ccc(C#N)cc1 (configuration not stated),-6.17%
6,Cc1cnc(CN(C)C2CCN(Cc3nc4c(F)cccc4[nH]3)C2)o1 (configuration not stated),2.53%
7,Cc1nccn1-c1ccc(C(=O)NCC(F)(F)F)nn1,-2.35%
8,CCO[C@H]1C[C@@H](O)C12CCN(C(=O)CC(F)(F)F)CC2,-6.36%
9,CN(Cc1ccccc1)c1ncccc1CNC(=O)c1ccnn1C,-1.37%
10,O=C(CC1CC1)N1CC[C@H]2[C@@H]1CCC(=O)N2c1cccnc1,3.06%
11,CN(CC(=O)N1CCC(Cc2cccc(C(N)=O)c2)C1)C1CCCC1 (configuration not stated),-7.92%
12,Cc1nn(C)c2c(NCc3ccccn3)nc(C(C)C)nc12,-3.23%
13,CNC(=O)C1CCCN1c1nc(C)c2ccccc2n1 (configuration not stated),10.4%
14,Cc1noc(C)c1CCC(=O)Nc1ccn(C)n1,-2.4%
15,Cc1csc(C2CCCN(C(=O)c3c(C)nn4cccnc34)C2)n1 (configuration not stated),-10.4%
16,O=C(c1cccc(N2CCCC2=O)c1)N1CCCC(n2cncn2)C1 (configuration not stated),-12%
17,Cn1c(=O)n(C)c2nc(Cl)c(CC(=O)c3ccc(F)cc3)n2c1=O,6.28%
18,CC(C(=O)O)N1CC2(CCC1=O)CCN(C/C=C/c1ccccc1)CC2 (configuration not stated),-1.72%
19,CN(CC(=O)NS(=O)(=O)c1ccc(F)cc1)Cc1ccccc1,14.3%
20,Cc1cn(CC(=O)NC2CCN(C(=O)C3CC3)CC2)c2ccccc12,-3.57%
21,Cc1cnc(CN2CCCC(c3cc(C(N)=O)[nH]n3)C2)o1 (configuration not stated),-9.14%

row,Compound,cytotoxicity at 10 µM
1,COCCCN(CCOC)C(=O)Nc1ccccc1Br,5.86%
2,c1ccc2c(NC3CCc4ncnn4C3)ncnc2c1 (configuration not stated),7.21%
3,CC(=O)N1CC[C@H]2OCC[C@@]2(C(=O)NCc2cnc(C)cn2)C1,-106%
4,Cc1cc(-c2nc(-c3cccc(CN4CCOCC4)c3)no2)no1,-7.33%
5,O=C(CCc1ccccn1)NC1CCN(c2cccc(Cl)c2)C1 (configuration not stated),17.1%
6,CN(CCN1CCCCC1)C(=O)c1cc(CN2CCOCC2)on1,-22.7%
7,CS(=O)(=O)NC1CCN(C(=O)CCC2CCCO2)CC1 (configuration not stated),-0.367%
8,Cc1cc(CNc2ccc(CC(=O)N(C)c3ccccc3)cc2)no1,-13.9%
9,N#Cc1cccnc1NCCNC(=O)NCCSC(F)(F)F,1.2%
10,COCC(=O)N1CCC2(CC(C(=O)NCc3cccnc3)=NO2)C1 (configuration not stated),-1.34%
11,Cc1cc(C)n(-c2ccccc2NC(=O)NCCCN(C)S(C)(=O)=O)n1,-4.01%
12,CC(c1cc(F)ccc1F)N1CCN(Cc2nccn2C)CC1 (configuration not stated),-15.6%
13,Cc1nnc2n1CCN(CC(=O)N1CCc3ccccc3C1)C2,-9.27%
14,Cc1c(C(=O)NCC(F)(F)F)nnn1-c1ccccc1Cl,2.37%
15,COCC(=O)N1CCC(c2cc(C(F)(F)F)n3ccnc3n2)CC1,1.44%
16,Cc1occc1C(=O)N1CCc2c(CNc3ncccn3)cncc2C1,-83.1%
17,COc1ccc(N2CCC(N(C)C(=O)C(C)SC)CC2)cc1 (configuration not stated),1.69%
18,Cc1ccccc1CN(CCN(C)C)Cc1ccc(C(=O)O)cc1,-1.6%
19,N#CC1(NC(=O)c2cc(Cl)ccc2OC(F)F)CCOCC1,7.48%
20,CSCC1CCCN1CCc1ccncc1 (configuration not stated),0.684%
21,Cc1ccc(NC(=O)C2CSCN2C(=O)c2cnccn2)cc1C (configuration not stated),-8.3%

row,Compound,cytotoxicity at 10 µM
1,CS(=O)(=O)N1CCOCC2(CCN(c3ccccn3)C2)C1 (configuration not stated),14.3%
2,Cc1nc(-c2cc(Cl)c3c(c2)CC(CN)O3)c[nH]1 (configuration not stated),-12.2%
3,COCC(=O)N1C[C@@H](C)[C@](O)(C(C)C)C1,1.69%
4,O=C1CSc2ccccc2N1CC(=O)N1CCCCC1c1nccs1 (configuration not stated),14.4%
5,Cc1ncsc1C(=O)N1CCCC(c2nccn2Cc2cscn2)C1 (configuration not stated),-0.0612%
6,Cc1cc(C(=O)N(C)CCCn2cccn2)nc(N)n1,-7.04%
7,O=C1O[C@@H]2CN(Cc3cc4ccccc4o3)C[C@@H]2N1Cc1ccccn1,5.16%
8,Cc1ccccc1OCCN(C)C(=O)NC(C)c1nncn1C (configuration not stated),-12.5%
9,Fc1ccccc1-c1cc(N2[C@@H]3CC[C@H]2CNC3)n2nccc2n1,23.1%
10,CCN1Cc2c(C(=O)NCC3CC3)ncn2-c2ccccc2S1(=O)=O,-12.2%
11,CC(=O)c1ccc(NC(=O)c2ccc3c(c2)C2(CCCCC2)CN3)cc1,-108%
12,CN(C)C(=O)N1CCN(C(=O)c2ccn3ccnc3c2)CC1,-5.02%
13,CS(=O)(=O)N1CCOCC2(CN(Cc3ccsc3)CCO2)C1 (configuration not stated),-11.7%
14,O=C(c1ccco1)N1CC[C@H]2[C@H]1CCN2S(=O)(=O)C1CC1,9.22%
15,CC(=O)N1CCN(C(=O)CN2CCc3c(ncn3C3CC3)C2)CC1,3.3%
16,COCc1cc(N(C)Cc2c(C)nn(C)c2C)n2nccc2n1,2.45%
17,N#Cc1ccsc1N1CCC(Sc2ccncc2)C1=O (configuration not stated),-15.7%
18,CCc1nc2n(n1)CC(NCc1cc3ccccc3o1)CC2 (configuration not stated),3.77%
19,O=C(CCC1CCN(Cc2ncc[nH]2)CC1)Nc1ccccc1Cl,-21.8%
20,Cc1cc(CN2CCN(C(=O)Nc3cccnc3)CC2)on1,-7.72%
21,O=C(Nc1ccc(N2CCCCC2)nc1)N1CCc2sccc2C1,-7.98%

row,Compound,cytotoxicity at 10 µM
1,Cc1ccc(N2CCCC(NCc3cccc4c3OCO4)C2)nn1 (configuration not stated),-16.4%
2,CCO[C@H]1C[C@@H](O)C12CCN(C1CCN(c3ccccc3)CC1)CC2,4.24%
3,COc1ccc(OC)c(C2CCN(Cc3nc(C)n4ccccc34)C2)c1 (configuration not stated),-8.66%
4,CCc1nnsc1C(=O)N(C)Cc1nnc2n1CCC2,-0.862%
5,CN(Cc1ccco1)C(=O)NCc1ccnc(SC(C)(C)C)c1,14.4%
6,C[C@@H]1CN(S(=O)(=O)N2CCOCC2)C[C@@]1(O)C1CC1,5.91%
7,CC(C)CCN(C(=O)c1cccc(NC(N)=O)c1)C1CC1,-6.46%
8,CCOC[C@]12COC[C@H]1CN(Cc1cccc(OC)c1)C2,-75.9%
9,Cn1cnc(S(=O)(=O)N2CCN(CC3CC3)c3ncccc3C2)c1,-160%
10,CN(CC1CCCO1)C1CCN(CCc2ccccn2)CC1 (configuration not stated),-5.6%
11,CCc1nccn1-c1cncc(C2CCCN2)n1 (configuration not stated),-6.17%
12,CCCc1nc(N2CCC(C)CC2)c2c(n1)c(C)nn2CC,1.64%
13,CNC(=O)CN1CCCC12CCN(C(=O)c1ccoc1)CC2,6.53%
14,O=C(c1ncccn1)N1C[C@H]2CCC[C@@]2(COc2ccccn2)C1,5.29%
15,CCN1CCC2(CC1)C(=O)N(c1ccc(C)nc1)CCN2CC(C)C,16.4%
16,CSc1ccc(C(=O)N2CC(=O)N(Cc3cccs3)CC(O)C2)cc1 (configuration not stated),2.31%
17,Cc1c(CN2CCCC2(C)C(=O)NC2CCCC2)cnn1C (configuration not stated),1.05%
18,CCC(Nc1ncnc2sc(C(=O)O)c(C)c12)c1ccnn1C (configuration not stated),0.512%
19,CCc1ccc(NC(=O)N2C[C@@H]3C[C@H](C(=O)NC4CCC4)[C@H](C2)O3)cc1,-2.25%

# Source: ChEMBL document CHEMBL4513216, “Probing the Open Global Health Chemical Diversity Library for Multistage-Active Starting Points for Next-Generation Antimalarials” (ACS Infect Dis, 2020)
